Data reported in publication PMC5002266 (Nuclear medicine and biology, 2016).

Experiments:
[1] = Metabolism; assay type: in vivo; settings: athymic nude mice (n = 3); ~10 MBq tail vein; feces at 2 h p.i.; radio-HPLC
Procedure, shortened: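 Athymic nude mice (n = 3) received ~10 MBq tracer i.v. Feces collected at 120 min p.i. were counted, suspended in 20% aqueous acetonitrile, vortexed ~5 min and centrifuged at 8,000 rpm. The supernatant was counted, filtered at 0.20 µm and run on radio-HPLC (C8, 1 mL/min; 25 mM NH4OAc pH 6.8/acetonitrile, isocratic 5 min then gradient to 60% acetonitrile at 20 min).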

[2] = system: BALB/c nude mice bearing U87MG human glioma xenografts; experiment: Biodistribution of 99mTc radiotracer in tumor-bearing mice; assay type: in vivo; settings: BALB/c nude mice with U87MG xenografts, mean ± SD, n = 5
Procedure, shortened: (§1)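 Female BALB/c nude mice (4–5 weeks, 16–20 g) carried U87MG cells (5 × 10^6, s.c. shoulder flank) and were used at a tumor volume of ~400 mm3 (~10 days). Each received ~0.1 MBq of 99mTc tracer (~2 ng HYNIC conjugate) in saline by tail vein. Five animals were killed per time point (5, 30, 60, 120 min p.i.). Organs were weighed and γ-counted as %ID/g, and tumor-to-background ratios were reported as mean ± SD.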

[3] = system: integrin αvβ3; experiment: Monitoring αvβ3 expression by SPECT/CT in three tumor models; assay type: in vivo, athymic nu/nu mice; settings: SPECT/CT of tumor-bearing athymic nude mice, ~50 MBq
Procedure, shortened: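 Female athymic nu/nu mice (4–5 weeks) received 5 × 10^6 cells in 0.1 mL saline: U87MG and PC-3 into shoulder flanks, MDA-MB-435 into breast fat pads. At tumor sizes of 0.1–0.5 g, they were given tracer i.v. and imaged on a multi-pinhole (1.0 mm) SPECT/CT at 60 min p.i. under ~3.0% isoflurane. Tumor ROIs came from CT, and activity was converted via a γ-counter-calibrated standard curve to %ID/g, assuming ~1 g/cm3.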

[4] = Biodistribution of 99mTc radiotracer in tumor-bearing mice; assay type: in vivo, BALB/c nude mice; settings: female, BALB/c nude, mouse, iv, 0.1 MBq, total radioactivity
Procedure, shortened: as §1

[5] = feces at 2 h p.i.; ref [14]; cited from earlier work

In the case of “[^99mTc(HYNIC-4P-RGD3)(tricine)(TPPTS)] (head to tail) [^99mTc-4P-RGD3]”, the “Radiotracer remaining intact in the feces sample” value [1] is reported as “More than 95%”, the Tumor/Blood ratio ([2]; 5 min p.i.) is reported as 1.23 ± 0.34 and the Tumor/Liver ratio ([2]; 5 min p.i.) is reported as 0.55 ± 0.16. It also gave a Tumor/Lung ratio ([2]; 5 min p.i.) of 0.69 ± 0.15, a Tumor/Muscle ratio ([2]; 5 min p.i.) of 1.80 ± 0.48 and a Tumor/Blood ratio ([2]; 30 min p.i.) of 3.69 ± 0.48. The Tumor/Liver ratio ([2]; 30 min p.i.) was 0.79 ± 0.11, the Tumor/Lung ratio ([2]; 30 min p.i.) was 1.07 ± 0.13 and the Tumor/Muscle ratio ([2]; 30 min p.i.) was 2.29 ± 0.34. The Tumor/Blood ratio ([2]; 60 min p.i.) was 6.21 ± 2.34, the Tumor/Liver ratio ([2]; 60 min p.i.) was 0.87 ± 0.25 and the Tumor/Lung ratio ([2]; 60 min p.i.) was 1.08 ± 0.25. The Tumor/Muscle ratio ([2]; 60 min p.i.) was 1.78 ± 0.69, the Tumor/Blood ratio ([2]; 120 min p.i.) was 8.21 ± 1.71 and the Tumor/Liver ratio ([2]; 120 min p.i.) was 0.70 ± 0.19. The Tumor/Lung ratio ([2]; 120 min p.i.) was 1.45 ± 0.22, the Tumor/Muscle ratio ([2]; 120 min p.i.) was 2.79 ± 0.55 and the “Ranking order of tumor uptake values among tumor models” value [3] was “U87MG > MDA-MB-435 >> PC-3”.
With `N=C(N)NCCC[C@@H]1NC(=O)[C@H](CCCCNC(=O)CCOCCOCCOCCOCCNC(=O)CC[C@H](NC(=O)CCOCCOCCOCCOCCNC(=O)c2ccc(NN)nc2)C(=O)NCCOCCOCCOCCOCCC(=O)NCCCC[C@@H]2NC(=O)[C@@H](Cc3ccccc3)NC(=O)[C@H](CC(=O)O)NC(=O)CNC(=O)[C@H](CCCNC(=N)N)NC2=O)NC(=O)[C@@H](Cc2ccccc2)NC(=O)[C@H](CC(=O)O)NC(=O)CNC1=O` [^99mTc-3P-RGD2, [^99mTc(HYNIC-3P-RGD2)(tricine)(TPPTS)], metal not drawn] the tissue uptake at 2 h ([4]; blood) was 0.32 ± 0.06 %ID/g, the tissue uptake at 0.5 h ([4]; brain) was 0.41 ± 0.17 %ID/g and the tissue uptake at 1 h ([4]; brain) was 0.41 ± 0.05 %ID/g. The tissue uptake at 2 h ([4]; brain) was 0.23 ± 0.09 %ID/g, the tissue uptake at 1 h ([4]; eyes) was 2.57 ± 0.59 %ID/g and the tissue uptake at 2 h ([4]; eyes) was 2.12 ± 0.86 %ID/g. The tissue uptake at 0.5 h ([4]; heart) was 3.48 ± 0.45 %ID/g, the tissue uptake at 1 h ([4]; heart) was 3.13 ± 0.44 %ID/g and the tissue uptake at 2 h ([4]; heart) was 2.07 ± 0.75 %ID/g. It also gave a tissue uptake at 0.5 h ([4]; intestine) of 4.24 ± 1.54 %ID/g, a tissue uptake at 1 h ([4]; intestine) of 5.45 ± 1.47 %ID/g and a tissue uptake at 2 h ([4]; intestine) of 3.37 ± 1.32 %ID/g. The tissue uptake at 0.5 h ([4]; kidneys) was 32.9 ± 2.94 %ID/g, the tissue uptake at 1 h ([4]; kidneys) was 24.6 ± 3.59 %ID/g and the tissue uptake at 2 h ([4]; kidneys) was 19.1 ± 2.6 %ID/g. It also gave a tissue uptake at 0.5 h ([4]; liver) of 5.82 ± 0.79 %ID/g, a tissue uptake at 1 h ([4]; liver) of 4.83 ± 0.6 %ID/g and a tissue uptake at 2 h ([4]; liver) of 4.52 ± 0.76 %ID/g. For the same molecule, the tissue uptake at 0.5 h ([4]; lungs) was 4.24 ± 0.87 %ID/g, the tissue uptake at 1 h ([4]; lungs) was 3.5 ± 1.01 %ID/g and the tissue uptake at 2 h ([4]; lungs) was 2.39 ± 0.71 %ID/g. It also gave a tissue uptake at 0.5 h ([4]; muscle) of 2.25 ± 0.48 %ID/g, a tissue uptake at 1 h ([4]; muscle) of 1.5 ± 0.49 %ID/g and a tissue uptake at 2 h ([4]; muscle) of 1.23 ± 0.21 %ID/g. The tissue uptake at 0.5 h ([4]; spleen) was 5.03 ± 0.45 %ID/g, the tissue uptake at 1 h ([4]; spleen) was 4.02 ± 0.7 %ID/g and the tissue uptake at 2 h ([4]; spleen) was 3.8 ± 0.5 %ID/g. The tissue to tissue ratio at 0.5 h ([4]; tumor / blood) was 4.33 ± 0.12, the tissue to tissue ratio at 1 h ([4]; tumor / blood) was 5.86 ± 2.21 and the tissue to tissue ratio at 2 h ([4]; tumor / blood) was 12 ± 3.62. For the same molecule, the tissue to tissue ratio at 0.5 h ([4]; tumor / liver) was 1.16 ± 0.54, the tissue to tissue ratio at 1 h ([4]; tumor / liver) was 1.1 ± 0.54 and the tissue to tissue ratio at 2 h ([4]; tumor / liver) was 0.84 ± 0.1. For the same molecule, the tissue to tissue ratio at 0.5 h ([4]; tumor / lung) was 1.52 ± 0.74, the tissue to tissue ratio at 1 h ([4]; tumor / lung) was 1.33 ± 0.52 and the tissue to tissue ratio at 2 h ([4]; tumor / lung) was 1.74 ± 0.63. For the same molecule, the tissue to tissue ratio at 0.5 h ([4]; tumor / muscle) was 1.85 ± 1.38, the tissue to tissue ratio at 1 h ([4]; tumor / muscle) was 2.25 ± 1.56 and the tissue to tissue ratio at 2 h ([4]; tumor / muscle) was 3.09 ± 0.4. It also gave a tissue uptake at 0.5 h ([4]; tumor) of 6.77 ± 1.3 %ID/g, a tissue uptake at 1 h ([4]; tumor) of 4.62 ± 0.57 %ID/g and a tissue uptake at 2 h ([4]; tumor) of 3.93 ± 0.63 %ID/g. For the same molecule, the tissue uptake at 0.5 h ([4]; whole blood) was 1.54 ± 0.14 %ID/g, the tissue uptake at 1 h ([4]; whole blood) was 0.87 ± 0.1 %ID/g and the “Radiotracer remaining intact in the feces samples” value [5] was 70%.
